WT yeast gro inh – growth inhibition of WT yeast, mitochondrial fusion screen | mitochondrial fusion phenotypic screen, WT strain | hit rate 2.1% among 190,000 | AID 1362 | inhibition, % at 10 µM; in the data active = inhibition above about 58%; tested in S. cerevisiae
NPY-Y1 PAM-ag – potentiates or activates human NPY-Y1 receptor. P25929. NPY-Y1 expressing cells, potentiator/agonist activation. activation, % at 3.6 µM. hit rate 0.37% among 220,000. AID 1304; in the data active = activation above about 33%, passing the limit was not always enough;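 also: cells stimulated with NPY at EC10 then isoproterenol at EC100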
NPY Y1 blocker – antagonists of human neuropeptide Y receptor Y1; inhibition, % at 3.6 µM; HEK293-CNG Y1 cells, membrane potential fluorescence; NPY at EC95, then isoproterenol; hit rate 1% among 200,000;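 active = inhibition above the campaign mean inhibition of all tested compounds plus 3 SD, cut at about 20% in these data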
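Material: HEK293 Y1/CNG channel cell line | Also added: NPY (25 nM), isoproterenol (1 µM), Ro 20-1724 (25 µM) | Compound: One concentration, 3.6 µM, in 0.4% DMSO | Schedule: 3 h dye uptake, 1 h room-temperature compound, 45 min post-isoproterenol | Signal: Membrane-potential fluorescent dye readout | Read-out: % inhibition of NPY effect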
RAM inhibit – yeast RAM network inhibition. inhibition, % at 50 µM. hit rate 1.8% among 190,000. S. cerevisiae dse1pr::URA3 reporter, 5-FOA growth OD615, 2 d; analog-sensitive cbk1-as2 kinase mutant strain;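 active = inhibition above a set limit, 3 SD over mean compound inhibition, cut at about 8.4% in these data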;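 also: inhibition rescues growth on 5-FOA so higher OD means more RAM inhibition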
NPY2 pot ag – human NPY-Y2 potentiation or agonism, primary screen | P49146 | cells expressing NPY-Y2, potentiator/agonist read-out | activation, % at 3.6 µM | hit rate 0.45% among 220,000 | AID 1359; in the data active = activation above about 27%;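 also: cells stimulated with NPY near EC25 plus isoproterenol at EC100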
Target sequence (P49146 whole entry, looked up): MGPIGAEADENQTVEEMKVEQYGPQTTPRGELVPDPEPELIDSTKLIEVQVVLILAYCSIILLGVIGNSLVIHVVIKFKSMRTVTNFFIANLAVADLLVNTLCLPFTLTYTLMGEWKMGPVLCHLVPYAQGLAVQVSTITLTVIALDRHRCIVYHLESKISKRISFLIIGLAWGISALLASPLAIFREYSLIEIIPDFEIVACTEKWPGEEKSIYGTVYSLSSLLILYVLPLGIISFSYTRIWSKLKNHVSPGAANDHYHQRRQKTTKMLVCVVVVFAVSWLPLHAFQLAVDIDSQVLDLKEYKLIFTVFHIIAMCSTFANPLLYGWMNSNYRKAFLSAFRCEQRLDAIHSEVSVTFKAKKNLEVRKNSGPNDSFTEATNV
NPY Y2 blocker – NPY-Y2 (human) receptor antagonism; hit rate 0.99% among 140,000; inhibition, % at 2.7 µM; NPY-Y2 expressing cells, antagonist mode; in the data active = inhibition above about 17%
Large screens that a line does not name were inactive. This is a sample that favours compounds with a hit; in the whole collection about 4.9% have one here.

O=C(C1=C[C@@H](c2ccc3c(c2)OCO3)C[C@@H](OCc2ccc(CO)cc2)O1)N1CCOCC1	RAM inhibit 11 (no result: NPY Y2 blocker)
CCOC(=O)c1c(NC(=O)CCN2CCOCC2)sc(C)c1-c1ccccc1	none (no result: NPY Y2 blocker)
COc1ccc(N2CCN(C(=O)c3ccccc3)CC2)c([N+](=O)[O-])c1	none (no result: NPY Y2 blocker)
CC(C)(C)NC(=O)CSc1nc(N)cc(=O)[nH]1	none (no result: NPY Y2 blocker)
Cc1cc(-c2sccc2C)nc(-n2cccc2)n1	WT yeast gro inh 67.7
CC(C)Cn1c(O)c(/C=C2\C=NN=C2c2ccccc2)sc1=S	WT yeast gro inh 62.6
N=C1C(c2nc(-c3ccc(Br)cc3)cs2)=C(O)CN1NC(=O)c1ccc([N+](=O)[O-])cc1	none (no result: NPY Y2 blocker)
COc1cccc(/C=C(/C(=O)OCC(=O)NCC2CCCO2)c2ccccc2)c1 (configuration not stated)	none (no result: NPY Y2 blocker)
Cc1nn(-c2ccccc2)c2c1C(c1ccc(O)c(O)c1)N1C(=N2)C(Nc2ccccc2)=Nc2ccccc21 (configuration not stated)	none
Cc1c(C(=O)N/N=C/c2cccnc2)sc(=S)n1C	NPY-Y1 PAM-ag 57, NPY2 pot ag 54
C/C(CCN1CCc2nc(-c3ccccc3)c(-c3ccccc3)cc2C1)=N\OC[C@@H](C)[C@H](OCc1ccccc1)C(C)C	WT yeast gro inh 60.8
Cc1nn(-c2ccccc2)c(N)c1N=Nc1ccc(Cl)cc1	WT yeast gro inh 81, RAM inhibit 10
O=[N+]([O-])c1cccnc1N1CCC(c2cc(-c3ccc(Cl)cc3Cl)n[nH]2)CC1	WT yeast gro inh 65
Cc1[nH][nH]c(=O)c1C(c1ccc(-c2ccc(Cl)cc2Cl)o1)c1c(C)[nH][nH]c1=O	none
O=C(CSc1nnc(Cc2cc(=O)[nH]c(=O)[nH]2)n1-c1ccc(Cl)cc1)NCC1CCCO1 (configuration not stated)	none
CCCCC(c1nnnn1CC1CCCO1)N1CCN(c2cc(Cl)ccc2C)CC1 (configuration not stated)	WT yeast gro inh 60
O=c1n(-c2ccc(Br)cc2)cnn1-c1ncccc1[N+](=O)[O-]	none (no result: NPY Y2 blocker)
CCOC(=O)c1cnc(SC)nc1NCCOC	none (no result: NPY Y2 blocker)
O=C(NCc1ccco1)c1ccc(-c2ccccc2Cl)o1	none (no result: NPY Y2 blocker)
CCCCNC(=S)Nc1cc(S(=O)(=O)N2CCCCC2)ccc1C	none (no result: WT yeast gro inh, NPY Y1 blocker, RAM inhibit, NPY Y2 blocker)
Cc1ccc(NS(=O)(=O)c2ccc(NC(=O)C3CCCO3)cc2)cc1 (configuration not stated)	none (no result: WT yeast gro inh)
Cc1oc(-c2ccccc2F)nc1CN1CCC(C(=O)NCCC2=CCCCC2)CC1	WT yeast gro inh 98
O=C(c1ccc(CSc2ccc(Cl)cc2)cc1)N1CCOCC1	none (no result: NPY Y2 blocker)
Cc1ccccc1NC(=S)NC(C)CCc1ccccc1 (configuration not stated)	WT yeast gro inh 68
COc1cc(C(=O)Nc2ccc3c(c2)OCO3)ccc1-n1cnnn1	none
O=C(Nc1ccccc1-c1nnc(SCc2ccc(Cl)cc2)o1)c1ccccc1	RAM inhibit 8.4
O=C(NCCCO)/C(=C/c1ccc(-c2cccc([N+](=O)[O-])c2)o1)NC(=O)c1ccccc1	RAM inhibit 8.5 (no result: NPY Y2 blocker)
CC1CC2(CCCC2)N(C(=O)c2ccccc2)Cc2ccccc21 (configuration not stated)	WT yeast gro inh 72
Cc1ccc(/C=C/c2nnc(-c3cccc(C)c3)o2)cc1	none
Cc1ccc(-n2cc(-c3ccccc3)c3c(N4CCN(C)CC4)ncnc32)cc1	WT yeast gro inh 62.0 (no result: NPY Y2 blocker)
COc1cccc(CN2CCN(C(=S)NCc3ccc(Cl)cc3)CC2)c1	WT yeast gro inh 66.8 (no result: NPY Y2 blocker)
Fc1cccc(CO/N=C/c2c(-c3ccccc3)nc3ccc(Cl)cn23)c1	RAM inhibit 9.1
CC(=O)c1cc(C#N)c(SCC(=O)O)nc1C	none
Cc1oc(-c2cccc(Cl)c2)nc1CN1CCC(C(=O)NCc2ccco2)CC1	none
N#Cc1nc(Cc2ccccc2)oc1N1CCN(c2ccccc2)CC1	none (no result: WT yeast gro inh)
CC(C)c1ccc(-c2nn(-c3ccccc3)cc2C2C(C#N)=C(N)OC3=C2C(=O)CC(C)(C)C3)cc1 (configuration not stated)	none
COc1ccccc1OCCOc1ccc(C(=O)c2ccccc2)cc1	RAM inhibit 10.0
CCCCCCOC(=O)CCc1c(C)nc(N)[nH]c1=O	none
Cc1cccnc1NC(=S)Nc1ccc(F)cc1F	none (no result: NPY Y2 blocker)
Cc1cccc(Cc2cnc(NC(=O)c3ccc(C)o3)s2)c1	RAM inhibit 8.8
O=C(c1cccs1)N(Cc1ccco1)c1nc(-c2ccc(F)cc2)cs1	NPY Y2 blocker 18
COc1ccc(C(=O)Oc2cccc(Nc3ncnc4ccccc34)c2)cc1OC	none
Cn1c(=O)c2c(SCC(=O)N3CCC(Cc4ccccc4)CC3)nc(C3CC3)nc2n(C)c1=O	none (no result: NPY-Y1 PAM-ag, NPY Y1 blocker, RAM inhibit, NPY2 pot ag, NPY Y2 blocker)
O=C(c1cccc(Cl)c1)N1CCC(=O)N(C(COCc2cccc(Cl)c2)Cc2ccccc2)CC1 (configuration not stated)	RAM inhibit 9.5
CC(C)(C)N(NC(=O)c1ccccc1)C(=O)c1cccc(C(=O)N(NC(=O)c2ccccc2)C(C)(C)C)c1	NPY Y1 blocker 41, NPY Y2 blocker 20
Cc1cccc(NC(=S)N(Cc2ccc(Br)cc2)Cc2ccc(C(=O)O)cc2)c1	none (no result: NPY Y2 blocker)
S=C(NNc1ccc2ccccc2c1)NC1CCCCC1	WT yeast gro inh 78.0
Cc1ccc2c(c1)C(c1ccncc1)=NNC(c1ccc(F)cc1)=N2	none (no result: NPY Y2 blocker)
O=C(CSc1ccc([N+](=O)[O-])cc1)Nc1cccc(S(=O)(=O)Nc2ccccc2F)c1	RAM inhibit 9.2 (no result: NPY Y2 blocker)
CCN(CC)CCN(Cc1cc2cc3c(cc2[nH]c1=O)OCO3)C(=S)NCc1ccco1	none (no result: NPY Y2 blocker)
N#C/C(=C\c1cccs1)Sc1nc2ccccc2s1	RAM inhibit 9.1
c1ccc(Cn2nc(-c3ccccc3)nc2-c2ccccc2)cc1	none
COc1ccccc1NS(=O)(=O)c1cc([N+](=O)[O-])ccc1N/N=C/c1c(C)[nH]c2ccccc12	RAM inhibit 11
COc1cccc(NC(=S)N(Cc2ccccn2)Cc2ccccc2Cl)c1	WT yeast gro inh 68.5 (no result: NPY Y2 blocker)
Cc1ccc(-n2cc(CN3CCN(Cc4nccn4C)CC3)c(-c3cccc(C)c3)n2)cc1	WT yeast gro inh 66 (no result: NPY Y2 blocker)
Cn1c(/C=C/c2ccccc2)nc2ccccc21	WT yeast gro inh 67 (no result: NPY Y2 blocker)
COc1ccccc1C1C2CCCCC2(O)CCN1CC(=O)Nc1ccccc1 (configuration not stated)	none
CC(=O)NNC(=O)c1sc(=S)n(C)c1C	none (no result: WT yeast gro inh, NPY Y1 blocker, RAM inhibit, NPY Y2 blocker)
N=c1c(C(=O)NCc2ccco2)cc2c(=O)n3ccccc3nc2n1Cc1ccc(Cl)cc1	WT yeast gro inh 74, NPY Y1 blocker 36, NPY Y2 blocker 25
CCc1cc2c(=O)c(-c3nc4ccccc4[nH]3)coc2c(CN2CCC(C)CC2)c1O	none (no result: RAM inhibit)
O=C(O)c1ccc(Sc2nnnn2-c2ccccc2)c([N+](=O)[O-])c1	none
CC(CCc1ccccc1)NC(=O)c1nnc(Cc2ccc(Cl)cc2)o1 (configuration not stated)	RAM inhibit 8.7
CNc1oc(-c2cccs2)nc1S(=O)(=O)c1ccccc1	none (no result: NPY Y2 blocker)

Assay outcomes: PubChem BioAssay, several laboratories
